Data set [1] is described as follows: Metabolic stability in rat liver microsomes assessed as retention time of dihydroxyl derivative metabolite by HPLC-HRMS analysis. Type of data set: ADME, Microsome. In a few lines: (§1)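 Controls were heat-inactivated microsomes, no regenerating system, and drug-free blank. Samples were taken at 0, 15, 30, 60 and 120 min and quenched with cold acetonitrile. Analysis was by LC-HRMS (C18, water/acetonitrile gradient, ± ESI), with metabolites predicted by SyGMa.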
(In general: Microsomes from liver hold many membrane-bound enzymes, among them those of drug oxidation.)

Data set [2] can be described thus: Metabolic stability in rat liver microsomes assessed as retention time of hydroxyl derivative metabolites by HPLC-HRMS analysis. Type of data set: ADME, Microsome. In a few lines:
as §1

Data set [3] is described as follows: Metabolic stability in rat liver microsomes assessed as retention time of hydrogenated dihydroxyl derivative metabolite by HPLC-HRMS analysis. Type of data set: ADME, Microsome. A digest of the protocol:
as §1

Data set [4] can be described thus: Metabolic stability in rat liver microsomes assessed as retention time of parent compound by HPLC-HRMS analysis. Type of data set: ADME, Microsome. In a few lines:
as §1

For data set [5], the system named is Jurkat. Briefly: Cytotoxicity against human Jurkat T cells assessed as reduction in cell viability at 1 to 100 uM measured after 3 days by propidium iodide staining based CFSE staining. As to conditions: dose 1-100 µM; time 3 day. Type of data set: functional.
For data set [6], the system named is THP-1. In words: Antileukemic activity against human THP-1 cells xenografted in Balb/c mouse assessed as reduction in volume at 20 mg/kg, ip measured twice a week. Type of data set: functional, organism-based. In general terms: In xenograft studies the graft and the host belong to different species.
The subject of data set [7] is MV4-11. In words: Induction of apoptosis in human MV4-11 cells assessed as increase in pro-apoptotic activity at 0.1 uM. Type of data set: functional, cell-based. In a few lines:
(§2)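 THP1 or MV4-11 cells (1 × 10^4/well) exposed to inhibitor at 0.1 or 1 μM, alone or with dipyridamole 1.0 μM and/or uridine 5 μM, for 3 days. Apoptosis was read as annexin V-FITC staining by flow cytometry. n = 3; ANOVA/Tukey.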

In data set [8] the test system is THP-1. Briefly: Antileukemic activity against human THP-1 cells xenografted in Balb/c mouse assessed as reduction in tumor weight at 20 mg/kg, ip. Type of data set: functional, organism-based.
The subject of data set [9] is THP-1. In words: Induction of apoptosis in human THP-1 cells assessed as increase in pro-apoptotic activity at 0.1 uM. Type of data set: functional, cell-based. In a few lines:
as §2

Data set [10] deals with THP-1. In words: Induction of apoptosis in human THP-1 cells assessed as increase in pro-apoptotic activity at 1 uM. Type of data set: functional, cell-based.
Data set [11] deals with MV4-11. Briefly: Induction of apoptosis in human MV4-11 cells assessed as increase in pro-apoptotic activity at 1 uM. Type of data set: functional, cell-based.

Activity calls are given as the source filed them. The rule behind the calls is not given here. Where only a bound is given, the exact number is not on record here.

Turning to `O=C(Nc1c(F)c(F)c(-c2ccccc2)c(F)c1F)c1c(O)nn2ccccc12`, the values for the Retention_time in data set [1], in data set [2] and in [3] were 10.59 min, 13.41 min and 14.14 min, respectively.

With `Cc1cc(NC(=O)c2c(O)nn3ccccc23)c(C(C)C)cc1Oc1ccccc1`, in data set [4], the Retention_time worked out at 17.33 min. Besides, the CC30 in data set [5] is more than 100 µM. The outcome in [6], in data set [7], in [8] and in data set [9] was Active.

As to `Cc1cc(Oc2ccccc2)c(C(C)C)cc1NC(=O)c1c(O)nn2ccccc12`, the CC30 in data set [5] was more than 100 µM. Also, the outcome in data set [10] and in data set [11] was Active.

These data come from ChEMBL document CHEMBL5108054, “Targeting Acute Myelogenous Leukemia Using Potent Human Dihydroorotate Dehydrogenase Inhibitors Based on the 2-Hydroxypyrazolo[1,5-a]pyridine Scaffold: SAR of the Aryloxyaryl Moiety” (J Med Chem, 2022).
